Assay results: ChEMBL document CHEMBL4364260, “Discovery of Ziresovir as a Potent, Selective, and Orally Bioavailable Respiratory Syncytial Virus Fusion Protein Inhibitor” (J Med Chem, 2019)
The source made the active and inactive calls. No cut-off for these calls is given here.

Legend:
[1] = tested on: Fusion glycoprotein F0 (Human respiratory syncytial virus A (strain A2)), P03420 [D486N]; test: Inhibition of Human respiratory syncytial virus Fusion protein D486N mutant expressed in Hep2 cells as reduction in virus induced cytopathic effect by CCK-8 assay; assay type: cell-based
Outline: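 HEp-2 cells were seeded at 6000/well and infected with plaque-purified RSV carrying the F-protein mutation (D486N or D489A) at MOI 0.04, with serially diluted compound. Viability was read by CCK-8 absorbance at 450 nm/650 nm, and EC50/EC90 were derived from protection against virus-induced cytopathic effect.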

[2] = Antiviral activity against Human respiratory syncytial virus A strain Long infected in human Hep2 cells assessed as plaque reduction […] by chloro-1-naphthol staining-based assay; assay type: functional
Outline: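 HEp-2 monolayers in 12-well plates got 0.5 ml of 200 PFU/ml RSV Long with or without serial compound dilutions. After 2 h they were overlaid with DMEM/F12, 4% FBS, 0.55% agarose plus compound and incubated 3 days. Cells were fixed in 4% paraformaldehyde for 6 h and immunostained with anti-RSV mAb (1:300), then HRP anti-mouse. Plaques were developed with 4-chloro-1-naphthol/H2O2 and counted.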

[3] = Volume of distribution at steady state in Beagle dog at 1 mg/kg, iv or 10 mg/kg, po; assay type: ADME, organism-based, Canis lupus familiaris; settings: in vivo, read-out: Vdss
Outline: (§1)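 Beagle dog single-dose PK at 1 mg/kg iv and 10 mg/kg po, dosed as a solution in 12.5% captisol in water. Plasma clearance, Vss, iv T1/2, AUC and F were reported.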

[4] = AUC (0 to 24 hrs) in CD-1 mouse at 50 mg/kg, po; assay type: ADME, organism-based; set-up: dose 50 mg/kg, time < 24 hr, route oral; settings: in vivo
Outline: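 Single-dose PK in mouse at 5 mg/kg iv or 50 mg/kg po, as a solution in 5% DMSO, 40% PEG400 and 55% 0.9% sodium chloride. Plasma AUC was taken from the oral arm, with CL, Vss, iv T1/2 and F also derived.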

[5] = AUC (0 to 24 hrs) in Beagle dog at 10 mg/kg, po; assay type: ADME, organism-based, Canis lupus familiaris; set-up: dose 10 mg/kg, time < 24 hr, route oral; settings: in vivo
Outline: (§2)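 Single-dose PK. Dog received 1 mg/kg iv or 10 mg/kg po, and cynomolgus monkey received 2 mg/kg iv or 10 mg/kg po. Both were given as a solution in 12.5% captisol in water. Plasma AUC was taken from the oral arm, with CL, Vss, iv T1/2 and F also derived.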

Enterovirus = test: Antiviral activity against Rhinovirus infected in human Hep2 cells assessed as reduction in virus induced cytopathic effect after 5 days by CCK-8 assay; assay type: functional, organism-based
[6] = Oral bioavailability in Wistar-Han rat at 10 mg/kg administered as single dose via gavage and measured up to 24 hrs by LC/MS/MS analysis; assay type: ADME, organism-based; settings: in vivo
Outline: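 Male Wistar-Han rats, single dose, 2 mg/kg iv and 10 mg/kg po, run by standard procedures.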

Human respirovirus 1 = test: Antiviral activity against Human parainfluenza virus 1 infected in human Hep2 cells assessed as reduction in virus induced cytopathic effect after 5 days by CCK-8 assay; assay type: functional, organism-based
[7] = Clearance in Sprague-Dawley rat at 2 mg/kg, iv or 10 mg/kg, po; assay type: ADME, organism-based; settings: in vivo
Outline: (§3)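 Rat single-dose PK: 2 mg/kg iv and 10 mg/kg po. Compound was given as a solution in 5% DMSO/40% PEG400/55% of 0.9% saline. Plasma CL, Vss, iv half-life, AUC and oral bioavailability were reported.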

[8] = AUC (0 to 24 hrs) in cynomolgus monkey at 10 mg/kg, po; assay type: ADME, organism-based, Macaca fascicularis; set-up: dose 10 mg/kg, time < 24 hr, route oral; settings: in vivo; outline: as §2
[9] = Oral bioavailability in cynomolgus monkey at 10 mg/kg; assay type: ADME, organism-based, Macaca fascicularis; settings: in vivo
Outline: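 Cynomolgus monkeys got single doses of 2 mg/kg iv and 10 mg/kg po as a solution in 12.5% captisol in water. Plasma CL, Vss, iv T1/2, AUC and oral F were derived.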

[10] = Half-life in Sprague-Dawley rat at 2 mg/kg, iv; assay type: ADME, organism-based; settings: in vivo; outline: as §3
[11] = Ratio of AUC (0 to 24 hrs) in lung to plasma of CD-1 mouse at 10 mg/kg, po administered via gavage by LC-MS/MS analysis; assay type: ADME, organism-based; settings: read-out: Ratio AUC
[12] = Cytotoxicity against human Hep2 cells assessed as reduction in cell viability after 5 days by CCK-8 assay; assay type: cell-based; settings: HEp-2 cells
Outline: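 Uninfected HEp-2 cells (6000/well) were incubated 5 days with serially diluted compound. Viability was read by CCK-8, and CC50 is the concentration toxic to 50% of cells.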

[13] = Antiviral activity against Human respiratory syncytial virus B 821 clinical isolates infected in human Hep2 cells assessed as reduction in virus induced cytopathic effect in presence of 10% FBS after 5 days by CCK-8 assay; assay type: functional, cell-based; settings: human respiratory syncytial virus, 821, HEp-2, 120 h
Outline: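 HEp-2 cells seeded at 6000/well and infected the next day at MOI 0.02, a dose that gives about 90% CPE by day 5. Serial compound dilutions were present throughout, in standard medium with 10% FBS. Viability was read by CCK-8 at day 5, and EC50 is the concentration that cuts CPE by 50%.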

[14] = AUC (0 to 24 hrs) in CD-1 mouse plasma at 10 mg/kg/day, po administered via gavage and measured up to 24 hrs by LC/MS/MS analysis; assay type: ADME, organism-based; set-up: dose 10 mg/kg/day, time < 24 hr, route oral
[15] = molecular target: Fusion glycoprotein F0 (human respiratory syncytial virus) (UniProt Q89535); test: Inhibition of Human respiratory syncytial virus Fusion protein assessed as reduction in protein-induced syncytia formation at 0.1 uM after 3 days by microscopic method relative to control
Outline: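 Serially diluted compound was added to cells expressing RSV-F. Cell-cell fusion (syncytia) was scored by microscopy three days after compound addition.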

[16] = AUC (0 to 24 hrs) in CD-1 mouse lung at 10 mg/kg/day, po administered via gavage and measured up to 24 hrs by LC/MS/MS analysis; assay type: ADME, organism-based; set-up: dose 10 mg/kg/day, time < 24 hr, route oral
[17] = Half-life in Beagle dog at 1 mg/kg, iv; assay type: ADME, organism-based, Canis lupus familiaris; settings: in vivo; outline: as §1
[18] = Oral bioavailability in CD-1 mouse at 50 mg/kg; assay type: ADME, organism-based; settings: in vivo
Outline: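 Single-dose PK in CD-1 mice: 5 mg/kg iv, 50 mg/kg po. Dosed as a solution in 5% DMSO, 40% PEG400, 55% of 0.9% NaCl. Plasma CL, Vss, iv T1/2, AUC and F were derived.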

Human orthopneumovirus = test: Antiviral activity against Human respiratory syncytial virus A2 infected in human Hep2 cells assessed as reduction in virus induced cytopathic effect after 5 days by CCK-8 assay; assay type: functional, organism-based; settings: A2, HEp-2, 120 h
Outline: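 CPE protection assay in HEp-2 cells, 6000 per well, infected next day with RSV at MOI 0.02 to give about 90% cytopathic effect after 5 days. Serial compound dilutions were present during incubation. Cell viability was measured by CCK-8 at day 5 to give EC50.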

[19] = Half-life in CD-1 mouse lung at 10 mg/kg/day, po administered via gavage and measured up to 24 hrs by LC/MS/MS analysis; assay type: ADME, organism-based
[20] = Cmax in CD-1 mouse lung at 10 mg/kg/day, po administered via gavage and measured up to 24 hrs by LC/MS/MS analysis; assay type: ADME, organism-based; set-up: dose 10 mg/kg/day, route oral

For Cc1ccc2nc(N3CCS(=O)(=O)c4ccccc4C3)nc(NCC3(N)COC3)c2c1 [ZIRESOVIR], the EC90 [1] was > 10000 nM, the EC90 [2] was 10 nM and the Vd [3] was 6.7 L/kg. The AUC(0-t) at 24 h [4] was 1.97 µg·h/mL, the AUC(0-t) at 24 h [5] was 1.17 µg·h/mL and the Activity (Enterovirus) was “inactive”. The bioavailability [6] was 32%, the Activity (Human respirovirus 1) was “inactive” and the clearance [7] was 3.48 L/h/kg. It also gave an AUC(0-t) at 24 h [8] of 1.44 µg·h/mL, a bioavailability [9] of 22% and a half-life [10] of 1.2 h. The Kp [11] was 8.6, the CC50 at 120 h [12] was > 100000 nM and the EC50 [13] was 3 nM. It also gave an EC90 [13] of 8 nM, an AUC at 24 h [14] of 8.38 µg·h/mL and an inhibition [15] of 100%. The AUC at 24 h [16] was 72.4 µg·h/mL, the half-life [17] was 2.8 h and the bioavailability [18] was 66%. For the same compound, the EC50 (Human orthopneumovirus) was 2 nM, the EC90 (Human orthopneumovirus) was 3 nM and the half-life [19] was 3.31 h. The Cmax [20] was 22.7 µg/mL.
